Consider five compounds from ChEMBL document CHEMBL3046214, “Friedelane triterpenes from Celastrus vulcanicola as photosynthetic inhibitors” (J Agric Food Chem, 2010).

The structures appear in SMILES notation. The source made the active and inactive calls. No cut-off for these calls is given here.

Test [1] concerns Spinacia oleracea. Description: Inhibition of photophosphorylation in Spinacia oleracea (spinach) leaves chloroplasts by titrimetry. In kind it is functional. Particulars: for IC50: read-out: I50. A digest of the protocol: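 Intact spinach chloroplasts (20 μg Chl/mL) were osmotically broken in 3 mL of weakly buffered medium: 100 mM sorbitol, 10 mM KCl, 5 mM MgCl2, 0.5 mM KCN, 1 mM tricine-KOH pH 8.0, 50 μM MV and 1 mM ADP. ATP synthesis was taken from the medium alkalization rate in the linear part of illumination, calibrated by HCl back-titration, as μmol ATP (mg Chl)-1 h-1. I50 was obtained from concentration-activity plots; three replicates.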

In test [2] the test system is Spinacia oleracea. Description: Increase in Magnesium-transporting ATPase activity in Spinacia oleracea (spinach) leaves chloroplasts thylakoids at 2 mM. A digest of the protocol: (§1)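 Spinach chloroplasts were isolated in 350 mM sorbitol, 5 mM ascorbate, 20 mM MES pH 6.5, centrifuged at 3000g for 60 s, washed, and resuspended in 35 mM HEPES pH 7.6. Light-triggered Mg2+-ATPase activity of thylakoid membranes was measured as released inorganic phosphate. Ammonium chloride served as positive control.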

Test [3] concerns Spinacia oleracea. Description: Increase in Magnesium-transporting ATPase activity in Spinacia oleracea (spinach) leaves chloroplasts thylakoids at 1 mM. A digest of the protocol:
as §1

The test system of test [4] is Spinacia oleracea. Description: Increase in Magnesium-transporting ATPase activity in Spinacia oleracea (spinach) leaves chloroplasts thylakoids at 3 mM. A digest of the protocol:
as §1

Test [5] concerns Spinacia oleracea. Description: Increase in Magnesium-transporting ATPase activity in Spinacia oleracea (spinach) leaves chloroplasts thylakoids at 100 uM. A digest of the protocol: as §1
Test [6] concerns Physalis ixocarpa. Description: Effect on biomass production in Physalis ixocarpa assessed as plant dry weight at 200 uM measured 14 days post compound application relative to untreated control. In kind it is functional. A digest of the protocol: (§2)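 Greenhouse-grown plants (pots, watered daily, 25 to 30 °C) of similar size, sprayed at 15 (P. ixocarpa) or 18 (L. perenne) days after emergence. Compound taken from a 20 mM DMSO stock into aqueous 0.05% w/v Tween-20; controls were sprayed with water containing the same DMSO and Tween-20. Plants harvested at ground level, oven-dried at 65 °C to constant weight, then weighed.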

Test [7] concerns Lolium perenne. Description: Inhibition of photosynthetic efficiency in Lolium perenne (perennial ryegrass) assessed as effect on OJIP transients at 100 uM measured 24 to 48 hr post compound application. Type of test: functional, organism-based. A digest of the protocol:
(§3)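 Greenhouse L. perenne sprayed 18 days after emergence (20 mM DMSO stock diluted into 0.05% Tween-20; vehicle-sprayed controls). Leaves dark-adapted 15 min, then excited with 3000 μmol photons m-2 s-1 red light (650 nm) from three LEDs. OJIP transients recorded at room temperature with a Handy PEA. PI(abs) and other parameters are shown on radar plots normalized to control.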

Test [8] relates to Spinacia oleracea. Description: Inhibition of phosphorylating noncyclic electron transport from water to MV in Spinacia oleracea (spinach) leaves chloroplasts at 50 to 300 uM using Clark type electrode system based method. In kind it is functional. A digest of the protocol: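 Clark-electrode measurement of water-to-MV electron flow in the basal medium (sorbitol, KCl, MgCl2, 0.5 mM KCN, 50 μM MV, 15 mM tricine-KOH pH 8.0; 20 μg Chl/mL; 1 min light), with 1 mM ADP and 3 mM KH2PO4 added.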

Test [9] deals with Physalis ixocarpa. Description: Inhibition of photosynthetic efficiency in Physalis ixocarpa intact leaves assessed as reduction in PI(abs) level at 200 uM measured 48 hr post compound application. In kind it is functional. A digest of the protocol: (§4)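 P. ixocarpa plants sprayed 15 days after emergence (greenhouse, 25-30 °C; 20 mM DMSO stock diluted into 0.05% Tween-20; vehicle-sprayed controls). Leaves dark-adapted 15 min, then excited with 650 nm red LED light at 3000 μmol photons m-2 s-1. Chl a OJIP transients recorded with a Handy PEA at room temperature. PI(abs) is normalized to control; K-, J- and I-bands come from variable fluorescence difference curves; five replicates.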

In test [10] the test system is Physalis ixocarpa. Description: Inhibition of photosynthetic efficiency in Physalis ixocarpa intact leaves assessed as increase in chlorophyll a fluorescence transients at 100 uM measured 72 hr post compound application. In kind it is functional, organism-based. A digest of the protocol: as §4
Test [11] concerns Spinacia oleracea. Description: Increase in Magnesium-transporting ATPase activity in Spinacia oleracea (spinach) leaves chloroplasts thylakoids at 300 uM. A digest of the protocol:
as §1

The test system of test [12] is Lolium perenne. Description: Effect on photosynthetic efficiency in Lolium perenne (perennial ryegrass) assessed as increase in OJIP transients at 100 uM measured 72 hr post compound application. In kind it is functional. A digest of the protocol:
as §3

Test [13] deals with Spinacia oleracea. Description: Inhibition of uncoupled electron transport from water to MV in Spinacia oleracea (spinach) leaves chloroplasts at 50 to 300 uM using Clark type electrode system based method. Type of test: functional, organism-based. A digest of the protocol:
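Water-to-MV electron transport measured with a Clark electrode in the basal medium (20 μg Chl/mL, 50 μM MV, 15 mM tricine-KOH pH 8.0, 1 min illumination), with 6 mM NH4Cl added as uncoupler.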

For test [14], the system named is Lolium perenne. Description: Effect on biomass production in Lolium perenne (perennial ryegrass) assessed as plant dry weight at 200 uM measured 14 days post compound application relative to untreated control. Type of test: functional. A digest of the protocol:
as §2

In test [15] the test system is Lolium perenne. Description: Inhibition of photosynthetic efficiency in Lolium perenne (perennial ryegrass) at 200 uM measured 24 to 72 hr post compound application. Type of test: functional. A digest of the protocol: as §3
Test [16] has as its system Spinacia oleracea. Description: Effect on photosynthesis efficiency in Spinacia oleracea (spinach) leaves freshly lysed chloroplasts assessed as change in chlorophyll a fluorescence at 150 to 450 uM. Type of test: functional. A digest of the protocol: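 Freshly lysed spinach thylakoids (20 μg Chl) were placed on filter paper with a dot-blot apparatus and dipped in 3 mL basal electron transport medium without MV, containing compound. After 5 min dark adaptation, fluorescence was excited with 3000 μmol m-2 s-1 650 nm LED light (2 s pulse) at room temperature. Wt = (Ft−F0)/(FJ−F0), difference from control used for K-band; five replicates.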

Test [17] concerns Physalis ixocarpa. Description: Inhibition of photosynthetic efficiency in Physalis ixocarpa intact leaves assessed as effect on OJIP transients at 100 uM measured 24 hr post compound application. Type of test: functional, organism-based. A digest of the protocol:
as §4

In test [18] the test system is Physalis ixocarpa. Description: Inhibition of photosynthetic efficiency in Physalis ixocarpa intact leaves assessed as reduction in PI(abs) level at 100 uM measured 48 hr post compound application. In kind it is functional. A digest of the protocol:
as §4

In test [19] the test system is Spinacia oleracea. Description: Inhibition of basal electron transport from water to MV in Spinacia oleracea (spinach) leaves chloroplasts at 50 to 300 uM using Clark type electrode system based method. Type of test: functional, organism-based.
Test [20] deals with Physalis ixocarpa. Description: Inhibition of photosynthetic efficiency in Physalis ixocarpa intact leaves assessed as reduction in chlorophyll a fluorescence transients at 200 uM measured 48 hr post compound application. In kind it is functional. A digest of the protocol: as §4
The subject of test [21] is Physalis ixocarpa. Description: Inhibition of photosynthetic efficiency in Physalis ixocarpa intact leaves assessed as increase in chlorophyll a fluorescence transients at 100 uM measured 48 hr post compound application. Details: scale not given: the % may be the effect or the level left. Type of test: functional. A digest of the protocol: as §4
Test [22] concerns Physalis ixocarpa. Description: Effect on biomass production in Physalis ixocarpa assessed as plant dry weight at 100 uM measured 14 days post compound application relative to untreated control. Type of test: functional. A digest of the protocol: as §2
Test [23] deals with Spinacia oleracea. Description: Increase in Magnesium-transporting ATPase activity in Spinacia oleracea (spinach) leaves chloroplasts thylakoids at 200 uM. A digest of the protocol:
as §1

Test [24] concerns Lolium perenne. Description: Effect on photosynthetic efficiency in Lolium perenne (perennial ryegrass) assessed as increase in PI(abs) transients at 100 uM measured 72 hr post compound application. In kind it is functional. A digest of the protocol: as §3
In test [25] the test system is Lolium perenne. Description: Effect on biomass production in Lolium perenne (perennial ryegrass) assessed as plant dry weight at 100 uM measured 14 days post compound application relative to untreated control. Type of test: functional. A digest of the protocol: as §2
Test [26] deals with Lolium perenne. Description: Inhibition of photosynthetic efficiency in Lolium perenne (perennial ryegrass) assessed as effect on OJIP transients at 200 uM measured 72 hr post compound application. Type of test: functional, organism-based. A digest of the protocol:
as §3

The term inhibition denotes the relative decrease from the control value, in per cent. In the case of `C[C@H]1C(=O)CC[C@@H]2[C@]1(C)CC[C@H]1[C@@]2(C)CC[C@@]2(C)[C@@H]3C[C@](C)(CO)CC[C@]3(C)CC[C@]12C`, the inhibition entry in [1] was “inactive”.
On to `Cl.N`, for which the Activity in test [2] amounted to 252%; in test [3], 128%; in test [4] it was 234%.
For `C[C@H]1[C@@H](O)CC[C@@H]2[C@]1(C)CC[C@H]1[C@@]2(C)CC[C@@]2(C)[C@@H]3CC(C)(C)CC[C@]3(C)CC[C@]12C` [EPIFRIEDELINOL], the Activity in test [5] is 110%; in test [6], 101.3%; in test [11], 123%; in test [12], 20%; in test [14] it was 91.2%; in test [21] it was 10%. The Activity came to 23.2% in test [22], 112% in [23], 10% in [24] and 79.6% in test [25]. For the same compound, the inhibition result in test [7], in test [8], in [13], in test [17], in [19] and in [26] was “inactive” in each case. Further, the inhibition at 200 µM in test [9] was 15%; in [15], 12%; in test [20] it was 10%. In addition, the outcome in [10] and in [16] was Active. For the same compound, in test [18], the inhibition at 100 µM worked out at 40%. Further, in test [1], the IC50 was 82 µM.
As to `C[C@H]1C(=O)CC[C@@H]2[C@]1(C)CC[C@H]1[C@@]2(C)CC[C@@]2(C)[C@@H]3CC(C)(C)CC[C@]3(C)CC[C@]12C` [FRIEDELINE], in test [1], the IC50 came to 182 µM.
Still for that read-out and setting: then `C[C@H]1C(=O)CC[C@@H]2[C@]1(C)CC[C@H]1[C@@]2(C)CC[C@@]2(C)[C@@H]3C[C@](C)(C(=O)O)CC[C@]3(C)CC[C@]12C` [MAYTENOIC ACID], with 269 µM.
